ChEMBL document CHEMBL1121694, “2-(Aminomethyl)phenols, a new class of saluretic agents. 3. Effects of functional group reorientation and modification” (1981)

Experiments:
Canis familiaris [1] = assay: Tested for the saluretic property in dogs after intravenous administration of 5 mg/kg; 0-99 micro equivalents of Na+ excreted per minute; format: functional, Canis lupus familiaris
How it was run: (§1)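 Each dog score comes from one animal (body weight 15.2-21 kg) given the dose as a single stat administration. The standard dose is 5 mg/kg unless another is designated. Protocol and scoring system are referenced to earlier work.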

Rattus norvegicus = assay: Evaluated for the saluretic property in rats after oral administration; score represents micro equivalents of Na+ excreted at a given mg/kg dose; format: functional
How it was run: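 The score is the geometric mean of three animals per cage, with three cages per dose. Protocol and scoring system are referenced to earlier work.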

Canis familiaris [2] = assay: Compound was tested for the saluretic property in dogs after intravenous administration of 5 mg/kg; 100-249 micro equivalents of Na+ excreted per minute; format: functional, Canis lupus familiaris
Canis familiaris [3] = assay: Compound was tested for the saluretic property in dogs after intravenous administration of 10 mg/kg; format: functional, Canis lupus familiaris; how it was run: as §1
Canis familiaris [4] = assay: Compound was tested for the saluretic property in dogs after intravenous administration of 1 mg/kg; >900 micro equivalents of Na+ excreted per minute; format: functional, Canis lupus familiaris; how it was run: as §1
Canis familiaris [5] = assay: Compound was tested for the saluretic property in dogs after intravenous administration of 5 mg/kg; >900 micro equivalents of Na+ excreted per minute; format: functional, Canis lupus familiaris; how it was run: as §1
Canis familiaris [6] = assay: Compound was tested for the saluretic property in dogs after intravenous administration of 5 mg/kg; activity above 5 mg/kg; format: functional, organism-based; conditions: Canis lupus familiaris; how it was run: as §1
Canis familiaris [7] = assay: Compound was evaluated for the saluretic property in dog after iv administration; score represents micro equivalents of Na+ excreted at a given mg/kg dose; format: functional, Canis lupus familiaris; how it was run: as §1
Canis familiaris [8] = assay: Compound was tested for the saluretic property in dogs after intravenous administration of 5 mg/kg; 600-799 micro equivalents of Na+ excreted per minute; format: functional, Canis lupus familiaris; how it was run: as §1
Canis familiaris [9] = assay: Compound was tested for the saluretic property in dogs after intravenous administration of 5 mg/kg; 800-899 micro equivalents of Na+ excreted at a given mg/kg dose; format: functional, Canis lupus familiaris; how it was run: as §1

SMILES | Score (Canis familiaris [1]) | Score (Rattus norvegicus) | further results
Cl.NCc1cc(Cl)cc(Cl)c1 | 0 | 0 | –
Cl.NCc1cc(Cl)c(O)c(Cl)c1Cl | 0 | 0 | –
O=Cc1c(O)c(Cl)cc(Cl)c1Cl | 0 | 0 | –
Cl.NCCc1c(O)c(Cl)cc(Cl)c1Cl | – | 1 | Score (Canis familiaris [2]): 1
NCc1c(Cl)cc(Cl)c(O)c1Cl | – | 0 | Score (Canis familiaris [3]): 0
NS(=O)(=O)c1cc(C(=O)O)c(NCc2ccco2)cc1Cl [FUROSEMIDE] | – | 3 | Score (Canis familiaris [4]): 6
Cl.NCC(O)c1c(O)c(Cl)cc(Cl)c1Cl (centres undefined) | – | 0 | Score (Canis familiaris [2]): 1
CC(C)(C)c1cc(Cl)c(O)c(CN)c1.Cl | – | 6 | Score (Canis familiaris [5]): 6
O=C(O)c1c(O)c(Cl)cc(Cl)c1Cl | – | 0 | –
COc1c(Cl)c(O)c(C(=O)O)c(OC)c1Cl | 0 | 0 | –
NCc1cc(Cl)cc(Cl)c1O | – | 2 | Score (Canis familiaris [6]): activity above 5 mg/kg
Nc1c(O)c(Cl)cc(Cl)c1Cl | – | 0 | –
OCc1c(O)c(Cl)cc(Cl)c1Cl | 0 | 0 | –
NS(=O)(=O)c1c(O)c(Cl)cc(Cl)c1Cl | – | 0 | –
COc1c(Cl)c(O)c(C=O)c(OC)c1Cl | 0 | 0 | –
COc1c(Cl)c(O)c(CN)c(OC)c1Cl.Cl | – | 5 | Score (Canis familiaris [5]): 6
CC(C)(C)c1cc(I)c(O)c(C(=O)O)c1 | – | 0 | Score (Canis familiaris [2]): 1
CC(C)(C)c1cc(Cl)c(O)c(CCCN)c1 | – | – | Score (Canis familiaris [7]): 0
Cl.NCc1c(N)c(Cl)cc(Cl)c1Cl | 0 | – | –
CC(C)(C)c1cc(I)c(O)c(CN)c1.Cl | – | 6 | Score (Canis familiaris [8]): 4
Cl.NCc1c(O)c(Cl)cc(Cl)c1Cl | – | 3 | Score (Canis familiaris [9]): 5
NS(=O)(=O)c1cc2c(cc1Cl)NCNS2(=O)=O [HYDROCHLOROTHIAZIDE] | – | 2 | Score (Canis familiaris [2]): 1
